Source: paper PMC11261338 (RSC Advances, 2024)

How the values were obtained:
[1] = tested on: myoblast cells (C2C12); experiment: MTT assay, IC50 against myoblast cells; type: cell-based; settings: C2C12, 48 h, read-out: IC50 (μM) C2C12
Summary of the method: (§1)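 Cells kept at 37 °C, 5% CO2: AGS in RPMI-1640 and C2C12 in DMEM, each with 10% FBS, 0.25 μg mL−1 amphotericin B and 25 μg mL−1 gentamicin. 5000 cells/well were seeded for 12 h, then given test compound at 1000, 100, 10, 1 and 0.1 μM for 48 h. Untreated cells served as controls.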

[2] = tested on: MCF-7 (mammary carcinoma) cells; experiment: MTT assay, IC50 against breast cancer cells; type: cell-based; settings: Homo sapiens, MCF7, 48 h, read-out: IC50 (μM) MCF-7
Summary of the method: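 MCF-7 cells grown in DMEM with human insulin (10 μg mL−1), 10% FBS, amphotericin B and gentamicin at 37 °C, 5% CO2. Seeded at 5000 cells per well for 12 h, then exposed 48 h to the test compound at 0.1, 1, 10, 100 and 1000 μM, with untreated controls. PBS wash, 0.5 mg mL−1 MTT for 90 min at 37 °C, DMSO solubilisation, A570.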

[3] = tested on: AGS (gastric adenocarcinoma) cells; experiment: MTT assay, IC50 against gastric cancer cells; type: cell-based; settings: 48 h, read-out: IC50 (μM) AGS
Summary of the method: as §1

[4] = tested on: myoblast cells (C2C12); experiment: MTT cell viability of normal myoblast cells at a single concentration; type: cell-based, human; settings: DHPM 10 μM, 48 hours
Summary of the method: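 C2C12 myoblasts were grown in DMEM with 10% FBS, amphotericin B and gentamicin at 37 °C, 5% CO2, and seeded at 5000 cells/well for 12 h. Test compound was applied at 10 μM for 48 h. Cells were washed with PBS, given 0.5 mg mL−1 MTT in PBS for 90 min at 37 °C, and the formazan was dissolved in DMSO with 30 min agitation in the dark. A570 was read, in triplicate.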

Structure (SMILES)	IC50 [1] [µM]	IC50 [2] [µM]	IC50 [3] [µM]	viability (%) of myoblast cells (C2C12) [4] [%]
CCCCCCCC/C=C\CCCCCCCCOC(=O)C1=C(C)NC(=O)NC1c1cccc(O)c1 (stereo not shown) [10c, (Z)-Octadec-9-enyl 4-(3-hydroxyphenyl)-6-methyl-2-oxo-1,2,3,4-tetrahydropyrimidine-5-carboxylate]	18.4 ± 10.5	2.3 ± 0.4	12.1 ± 0.4	~70
CCCCCCCC/C=C\CCCCCCCCOC(=O)C1=C(C)NC(=S)NC1c1ccccc1O (stereo not shown) [11b, (Z)-Octadec-9-enyl 4-(2-hydroxyphenyl)-6-methyl-2-thioxo-1,2,3,4-tetrahydropyrimidine-5-carboxylate]	88.5 ± 6.4	10.1 ± 1.3	20.2 ± 2.1	–
CCCCCCCC/C=C\CCCCCCCCOC(=O)C1=C(C)NC(=S)NC1c1cccc(O)c1 (stereo not shown) [11c, (Z)-Octadec-9-enyl 4-(3-hydroxyphenyl)-6-methyl-2-thioxo-1,2,3,4-tetrahydropyrimidine-5-carboxylate]	446 ± 84.2	28.4 ± 7	125 ± 6.2	–
CCCCCCCC/C=C\CCCCCCCCOC(=O)C1=C(C)NC(=S)NC1c1cccc(Cl)c1 (stereo not shown) [11f, (Z)-Octadec-9-enyl 4-(3-chlorophenyl)-6-methyl-2-thioxo-1,2,3,4-tetrahydropyrimidine-5-carboxylate]	307 ± 143	8.8 ± 8.3	146 ± 25.9	–
CCCCCCCC/C=C\CCCCCCCCOC(=O)C1=C(C)NC(=S)NC1c1ccc(C)cc1 (stereo not shown) [11h, (Z)-Octadec-9-enyl 6-methyl-2-thioxo-4-(p-tolyl)-1,2,3,4-tetrahydropyrimidine-5-carboxylate]	362 ± 12.6	39.2 ± 4.9	126 ± 4.6	–
CCCCCCCC/C=C\CCCCCCCCOC(=O)C1=C(C)NC(=S)NC1c1ccc(OC)cc1 (stereo not shown) [11i, (Z)-Octadec-9-enyl 4-(4-methoxyphenyl)-6-methyl-2-thioxo-1,2,3,4-tetrahydropyrimidine-5-carboxylate]	166 ± 8.9	16.4 ± 2.7	101.8 ± 0.6	–
CCOC(=O)C1=C(C)NC(=S)NC1c1cccc(O)c1 (stereo not shown) [Monastrol, reference compound]	35.5 ± 6.4	25.6 ± 7.3	40 ± 6.2	–
